One may read the IC50 as the concentration needed to halve the response being measured. High values mean lower potency, low ones higher potency. As usually defined, the EC50 is the midpoint of the concentration-response curve. Lower therefore signals higher potency in that assay.

Consider six compounds from ChEMBL document CHEMBL4316638, “Bioactive Meroterpenoids and Isocoumarins from the Mangrove-Derived Fungus Penicillium sp. TGM112” (J Nat Prod, 2019).

Converted amounts (≈) assume the structure as drawn. The source made the active and inactive calls. The rule behind the calls is not given here.

One experiment relates to HepG2. The experiment can be described thus: Cytotoxicity against human HepG2 cells measured after 7 days by MTT assay. The class given is functional, cell-based.
Experiment [1] relates to Staphylococcus aureus. The experiment can be described thus: Antibacterial activity against Staphylococcus aureus ATCC 25923 by microplate assay. The class given is functional, organism-based.
The test system of the next experiment is Bacillus cereus. The experiment can be described thus: Antibacterial activity against Bacillus cereus ATCC 11778 by microplate assay. Type of experiment: functional, organism-based.
Another experiment has as its system Helicoverpa armigera. Briefly: Insecticidal activity against Helicoverpa armigera hubner measured every other day for 8 days starting from 2 days post dosing. The class given is functional, organism-based. Summed up:
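Neonate H. armigera larvae fed artificial diet dosed with serial dilutions of compound (1 mg/mL in DMSO) at 200, 100, 50, 25 and 12.5 μL/well in six-well plates; three groups of three larvae, 3 replicates per treatment. Held at 25 ± 1 °C, 80% relative humidity. Dead larvae counted on days 2, 4, 6, 8. DMSO negative, azadirachtin positive, plain diet blank controls.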

For a further experiment, the system named is Vibrio alginolyticus. Briefly: Antibacterial activity against Vibrio alginolyticus ATCC 17749 by microplate assay. Type of experiment: functional, organism-based. Particulars: NBRC 15630 = ATCC 17749.
A further experiment relates to Vibrio parahaemolyticus. Briefly: Antibacterial activity against Vibrio parahaemolyticus ATCC 17802 by microplate assay. Type of experiment: functional, organism-based.
For another experiment, the system named is Caenorhabditis elegans. Briefly: Insecticidal activity against Caenorhabditis elegans measured at 12 […]. The class given is functional, organism-based. Summed up: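 L1 C. elegans (30−40 worms/well) in S medium with E. coli OP50 and chloramphenicol, exposed to compound at 40, 20, 10, 5, 1 and 0 μg/mL diluted in filter-sterilized M-9; 3 replicates per treatment. Plates sealed, kept at 24 °C for 60 h in the dark; dead larvae counted at 12, 24, 36, 48, 60. M-9 negative control, levamisole 1 mg/mL positive control.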

Experiment [2] concerns Staphylococcus aureus. Briefly: Antibacterial activity against methicillin-resistant Staphylococcus aureus ATCC 33591 by microplate assay. Type of experiment: functional, organism-based. Summed up: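 MRSA (ATCC 33591) was one strain in a panel of six pathogenic bacteria: four general and two marine Vibrio. Assayed by the microplate method, with ciprofloxacin as positive control.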

The next experiment deals with Escherichia coli. Briefly: Antibacterial activity against Escherichia coli ATCC 25922 by microplate assay. Type of experiment: functional, organism-based.
Another experiment has as its system HeLa. The experiment can be described thus: Cytotoxicity against human HeLa cells measured after 7 days by MTT assay. Type of experiment: functional, cell-based. For orientation: Tetrazolium assays rely on reduction of a dye to a coloured formazan, in cell work by metabolically active cells.
The next experiment has as its system A549. The experiment can be described thus: Cytotoxicity against human A549 cells measured after 7 days by MTT assay. The class given is functional, cell-based.
For another experiment, the system named is RAW264.7. Briefly: Inhibition of LPS-induced nitric oxide production in mouse RAW264.7 cells preincubated for 30 mins followed by LPS-stimulation and measured after 24 hrs by Griess assay. Type of experiment: functional, cell-based. Summed up:
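RAW264.7 macrophages seeded at 50 000 cells/well and grown 24 h, then exposed to compound for 30 min at 37 °C before LPS (100 ng/mL) co-incubation for 24 h. Nitrite in supernatant measured by Griess reagent (10 min mixing), absorbance 540 nm. Compounds from 10 mM DMSO stocks; final DMSO ≤0.1%. Dexamethasone positive control. Triplicate runs; IC50 calculated.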
A general note: The Griess reaction detects nitrite, a stable product of nitric oxide.

As to `C=C1[C@]2(CCC(=O)OC2(C)C)C[C@@H](OC(=O)/C(C)=C\C)[C@]2(C)[C@]34C(=O)O[C@H](C)[C@]35O[C@]12[C@H](OC(C)=O)[C@@](C)(OC5=O)C4=O`, the result in the experiment with HepG2, with Staphylococcus aureus [1], with Bacillus cereus, in the experiment on Vibrio alginolyticus, in the experiment on Vibrio parahaemolyticus and in the experiment with Staphylococcus aureus [2] was inactive. Also, the result in the experiment with Escherichia coli, with HeLa and with A549 was inactive. Also, the IC50 in the experiment on Helicoverpa armigera came out at 200 µg/mL (≈ 333 µM). In addition, in the experiment with Caenorhabditis elegans, the EC50 worked out at 9.4 µg/mL (≈ 15.7 µM). Further, in the experiment with RAW264.7, the inhibition entry is “inactive”.
`C=C1[C@@]23C(=O)O[C@H](C)[C@]24O[C@@]2(C(=C)[C@]5(C=CC(=O)OC5(C)C)C[C@@H](O)[C@]32C)[C@H](OC(C)=O)[C@@]1(C)OC4=O`: the outcome in the experiment on HepG2, with Staphylococcus aureus [1], in the experiment on Bacillus cereus, with Vibrio alginolyticus, in the experiment on Vibrio parahaemolyticus and in the experiment with Staphylococcus aureus [2] was inactive. For the same compound, the outcome in the experiment on Escherichia coli, in the experiment on HeLa and in the experiment on A549 was inactive. This compound also came in with an EC50 in the experiment on Caenorhabditis elegans of 20.6 µg/mL (≈ 40 µM). Moreover, the inhibition result in the experiment on RAW264.7 is “inactive”.
Consider `C=C1[C@@]23C(=O)O[C@H](C)[C@]24O[C@@]2(C(=C)[C@]5(C=CC(=O)OC5(C)C)C[C@@H](O)[C@]32C)[C@H](O)[C@@]1(C)OC4=O`, for which the result in the experiment on HepG2, in the experiment on Staphylococcus aureus [1], in the experiment on Bacillus cereus, in the experiment with Vibrio alginolyticus, in the experiment with Vibrio parahaemolyticus and in the experiment on Staphylococcus aureus [2] was inactive. Further, the result in the experiment with Escherichia coli, in the experiment on HeLa and with A549 was inactive. In the experiment with Helicoverpa armigera, this compound showed an IC50 of 200 µg/mL (≈ 423 µM). This compound also had an EC50 with Caenorhabditis elegans of 9.9 µg/mL (≈ 21 µM). Besides, the inhibition result with RAW264.7 is “inactive”.
With `C=C1[C@@]23C(=O)O[C@H](C)[C@@]2(O)C(=O)O[C@]1(C)[C@@H](O)C1=C2COC4CC(=O)OC(C)(C)[C@@]24CC[C@@]13C` (some centres undefined), the outcome with HepG2, with Staphylococcus aureus [1], in the experiment on Bacillus cereus, in the experiment on Vibrio alginolyticus, in the experiment on Vibrio parahaemolyticus and in the experiment with Staphylococcus aureus [2] was inactive. For the same compound, the result in the experiment with Escherichia coli, in the experiment with HeLa and in the experiment on A549 was inactive. The midpoint of the response in the experiment on Caenorhabditis elegans, the EC50, lay at 19.1 µg/mL (≈ 40.3 µM). Besides, the inhibition entry in the experiment on RAW264.7 is “inactive”.
As for `C=C1[C@@]23C(=O)O[C@H](C)[C@@]2(O)C(=O)O[C@]1(C)[C@@H](O)C1=C(C)[C@]2(CCC(=O)OC2(C)C)CC[C@@]13C`, the result in the experiment with HepG2, with Staphylococcus aureus [1], with Bacillus cereus, with Vibrio alginolyticus, in the experiment with Vibrio parahaemolyticus and in the experiment with Staphylococcus aureus [2] was inactive. Also, the outcome with Escherichia coli, in the experiment with HeLa and in the experiment with A549 was inactive. This compound also displayed an IC50 in the experiment on Helicoverpa armigera of 100 µg/mL (≈ 217 µM). This compound also came in with an EC50 in the experiment with Caenorhabditis elegans of 19.5 µg/mL (≈ 42.3 µM). In the experiment on RAW264.7, the inhibition result is “inactive”.
Turning to `C=C1[C@@]23C(=O)O[C@H](C)[C@]24O[C@@]2(C(=C)[C@]5(C=CC(=O)OC5(C)C)CC[C@]32C)[C@H](O)[C@@]1(C)OC4=O`, the outcome with HepG2, in the experiment with Staphylococcus aureus [1], with Bacillus cereus, with Vibrio alginolyticus, in the experiment with Vibrio parahaemolyticus and with Staphylococcus aureus [2] was inactive. Besides, the outcome in the experiment with Escherichia coli, in the experiment on HeLa and in the experiment with A549 was inactive. Besides, in the experiment with Caenorhabditis elegans, the EC50 was 38.2 µg/mL (≈ 83.7 µM). In the experiment on RAW264.7, the inhibition entry was “inactive”.
